Source: the M2OR odorant receptor database

Legend:
UniProt Q9WVD9 = details: stereoisomer not certain
Outline: (§1)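 Each receptor–molecule pair is labelled responsive or non-responsive (inactive) according to whether the original authors judged the measured signal statistically different from baseline. The data were taken from the main text and supplementary material of published papers and checked for typos and inconsistencies. Assay methods differed by source, with transient luciferase assays in mammalian cell lines being common.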

UniProt Q9WVN5 = target: T1, UniProt Q9WVN5; details: stereoisomer not certain
T1 sequence (whole entry): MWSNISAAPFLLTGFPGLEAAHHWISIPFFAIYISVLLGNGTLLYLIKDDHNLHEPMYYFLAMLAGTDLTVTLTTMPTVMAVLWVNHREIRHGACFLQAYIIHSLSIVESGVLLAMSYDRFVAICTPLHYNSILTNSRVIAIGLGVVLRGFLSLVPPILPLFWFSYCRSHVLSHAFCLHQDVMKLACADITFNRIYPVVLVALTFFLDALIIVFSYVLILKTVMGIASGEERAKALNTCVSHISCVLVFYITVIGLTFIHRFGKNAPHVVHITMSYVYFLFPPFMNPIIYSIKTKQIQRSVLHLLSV
Outline: as §1
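Further: active if original authors judged signal statistically different from baseline.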

Sequence of UniProt Q9WVD9 (Q9WVD9 as listed by the source): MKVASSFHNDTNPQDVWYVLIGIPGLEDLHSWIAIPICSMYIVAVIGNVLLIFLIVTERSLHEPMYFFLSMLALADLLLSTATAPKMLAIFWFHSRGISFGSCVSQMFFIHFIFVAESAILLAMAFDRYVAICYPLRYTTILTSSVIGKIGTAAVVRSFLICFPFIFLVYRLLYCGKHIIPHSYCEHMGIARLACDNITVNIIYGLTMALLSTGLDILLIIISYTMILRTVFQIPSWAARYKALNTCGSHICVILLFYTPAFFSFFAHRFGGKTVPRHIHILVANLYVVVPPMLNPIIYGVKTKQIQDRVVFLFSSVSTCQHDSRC

Compound	odorant receptor agonist call (UniProt Q9WVD9)	odorant receptor agonist call (UniProt Q9WVN5)
C=C(C)C1CCC(C)C(=O)C1 (centres undefined)	inactive	inactive
COc1cc(C(=O)O)ccc1O	inactive	inactive
CCC(C(=O)O)c1ccccc1 (centres undefined)	inactive	inactive
CCCCC(=O)O	inactive	active
O=C1CCOc2ccccc21	inactive	inactive
CCCCCOC(=O)CCCCC	inactive	inactive
O=c1ccc2ccccc2o1	inactive	inactive
CCCCCCCC(C)=O	inactive	inactive
CCCCCC=O	inactive	active
CCCC(C)=O	inactive	inactive
CC(=O)OCc1ccccc1	inactive	inactive
CC(C)=CCCC(C)CCO (centres undefined)	inactive	inactive
CC(C)=CCCC(C)=CCO	inactive	inactive
CCC(=O)C(=O)CC	inactive	inactive
CCCCCCO	inactive	inactive
CCCCCCC(C)=O	inactive	inactive
CCCCCCCCS	inactive	inactive
CCCC(=O)C(C)=O	inactive	inactive
CCCCCO	inactive	inactive
O=C(c1ccccc1)c1ccccc1	inactive	inactive
C=CCOC(=O)CCCCCC	inactive	inactive
CCCCCCCCCCO	inactive	inactive
